Where “and” joins values, the source holds several entries; their conditions need not be identical. Equal values may be shown once. Calls of active or inactive are those of the source.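 Rule for the calls: active = remaining nuclease activity at or below 52% of the solvent-only control at any tested dose; inactive = above 52% at every tested dose.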
Test system: ATP-dependent helicase/nuclease AddAB (Helicobacter pylori 26695)
Assay: AddAB nuclease inhibitors, single dose, late-stage follow-up, biochemical, radioactivity, purified enzyme, 100 µM, powder samples (AID 602422)
Settings: [3H]-dsDNA TCA-soluble nuclease assay, at 100 µM, hits give low values
Procedure, shortened: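 Compound dosing: nominal 100 µM, 5% DMSO. Test system: purified AddAB. Benchmarks: DMSO control, no-enzyme background. Schedule: 20 min reaction, 37 °C. Measured by: scintillation counting, TCA-soluble counts. Medium: Tris-HCl pH 8.5, MgCl2, ATP. Reagent: tritiated phage T7 dsDNA substrate at 6 µM nucleotides (2 µg/mL).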

| SMILES | remaining nuclease activity |
| --- | --- |
| CCn1cc(C(=O)O)c(=O)c2cnc(N3CCN(C(=S)Nc4ccccc4F)CC3)nc21 | 74% (inactive) |
| CCn1cc(C(=O)O)c(=O)c2cnc(N3CCN(C(=S)NCc4ccccc4)CC3)nc21 | 55% (inactive) |
| CCn1cc(C(=O)O)c(=O)c2cc(F)c(N3CCN(C(=S)Nc4cccc(C(F)(F)F)c4)CC3)cc21 | 9% |
| CCn1cc(C(=O)O)c(=O)c2cnc(N3CCN(C(=S)NC(=O)c4cccc(C)c4)CC3)nc21 | 95% (inactive) |
| CCn1cc(C(=O)O)c(=O)c2cnc(N3CCN(C(=S)Nc4ccccc4Cl)CC3)nc21 | 74% (inactive) |
| COC(=O)c1c(-c2cccc(C)c2)csc1NC(=O)c1cnccn1 | 88% (inactive) |
| CC1(C)Cc2c(sc(NC(=O)c3ccco3)c2C#N)CO1 | 69% (inactive) |
| CCn1cc(C(=O)O)c(=O)c2cnc(N3CCN(C(=S)Nc4ccc5c(c4)OCO5)CC3)nc21 | 46% |
| NC(=O)c1c(NC(=O)c2cnccn2)sc2c1CCCC2 | 87% (inactive) |
| CCn1cc(C(=O)O)c(=O)c2cnc(N3CCN(C(=S)NC4CC5CCC4C5)CC3)nc21 (stereo not drawn) | 6% |
| CSc1ncc(Cl)c(C(=O)Nc2sc3c(c2C(=O)NC2CCS(=O)(=O)C2)CCC(C)C3)n1 (stereo not drawn) | 77% (inactive) |
| Nc1c(NC(=O)c2ccc([N+](=O)[O-])o2)sc2c1CCCC2 | 116% (inactive) |
| CCn1cc(C(=O)O)c(=O)c2cnc(N3CCN(C(=S)Nc4cccc(C(F)(F)F)c4)CC3)nc21 | 8% |
| CCn1cc(C(=O)O)c(=O)c2cnc(N3CCN(C(=S)Nc4ccccc4)CC3)nc21 | 83% (inactive) |
| Cc1sc(NC(=O)c2cnccn2)c(C(=O)OC(C)C)c1-c1ccccc1 | 33% |
| CSc1ncc(Cl)c(C(=O)Nc2sc3c(c2C#N)CCC(C)C3)n1 (stereo not drawn) | 100% (inactive) |
| C=CCNC(=S)N1CCN(c2ncc3c(=O)c(C(=O)O)cn(CC)c3n2)CC1 | 93% (inactive) |
| CCn1cc(C(=O)O)c(=O)c2cnc(N3CCN(C(=S)NC(C)c4ccccc4)CC3)nc21 (stereo not drawn) | 13% |

| SMILES | remaining nuclease activity |
| --- | --- |
| CCC(C)(C)C1CCc2c(sc(NC(=O)c3cnccn3)c2C#N)C1 (stereo not drawn) | 103% (inactive) |
| Cc1sc(NC(=O)c2ccc(Br)o2)c(C#N)c1C | 40% |
| CCn1cc(C(=O)O)c(=O)c2cnc(N3CCN(C(=S)Nc4ccccc4OC)CC3)nc21 | 68% (inactive) |
| CCn1cc(C(=O)O)c(=O)c2cnc(N3CCN(C(=S)NC(=O)c4cccnc4)CC3)nc21 | 101% (inactive) |
| CCn1cc(C(=O)O)c(=O)c2cnc(N3CCN(C(=S)Nc4ccc(F)cc4)CC3)nc21 | 43% |
| CCn1cc(C(=O)O)c(=O)c2cnc(N3CCN(C(=S)Nc4ccccc4C)CC3)nc21 | 81% (inactive) |
| CCn1cc(C(=O)O)c(=O)c2cnc(N3CCN(C(=S)NC)CC3)nc21 | 101% (inactive) |
| CCn1cc(C(=O)O)c(=O)c2cnc(N3CCN(C(=S)NC(=O)c4ccccc4Cl)CC3)nc21 | 93% (inactive) |
| CC1CCc2c(sc(NC(=O)c3ccc([N+](=O)[O-])o3)c2N)C1 (stereo not drawn) | 128% (inactive) |
| CNC(=O)c1c(NC(=O)c2nc(SCc3ccccc3)ncc2Cl)sc2c1CCCC2 | 21% |
| CCn1cc(C(=O)O)c(=O)c2cnc(N3CCNCC3)nc21 | 103% (inactive) |
| CCn1cc(C(=O)O)c(=O)c2cnc(N3CCN(C(=S)Nc4ccc(Cl)cc4)CC3)nc21 | 19% |
| CCn1cc(C(=O)O)c(=O)c2cc(F)c(N3CCN(C(=S)Nc4ccccc4C(F)(F)F)CC3)cc21 | 51% |
| COC(=O)c1c(-c2ccccc2)csc1NC(=O)c1cnccn1 | 31% |
| CCn1cc(C(=O)O)c(=O)c2cnc(N3CCN(C(=S)Nc4ccccc4C(F)(F)F)CC3)nc21 | 90% (inactive) |
| CCn1cc(C(=O)O)c(=O)c2cnc(N3CCN(C(=S)Nc4ccc5c(c4)OCCO5)CC3)nc21 | 62% (inactive) |
| CCn1cc(C(=O)O)c(=O)c2cnc(N3CCN(C(=O)Nc4ccccc4)CC3)nc21 | 92% (inactive) |
| CCn1cc(C(=O)O)c(=O)c2cnc(N3CCN(C(=S)NC(=O)c4ccco4)CC3)nc21 | 89% (inactive) |

More lines, now with the values ahead:

| remaining nuclease activity | SMILES |
| --- | --- |
| 65% (inactive) | N#Cc1c(NC(=O)c2cccc(F)c2)sc2c1CCCC2 |
| 92% (inactive) | N#Cc1c(NC(=O)C2CC=CCC2C(=O)O)sc2c1CCC2 (stereo not drawn) |
| 91% (inactive) | CC1CCc2c(sc(NC(=O)c3cnccn3)c2C#N)C1 (stereo not drawn) |
| 55% (inactive) | N#Cc1c(NC(=O)c2ccccc2C(=O)O)sc2c1CCCC2 |
| 92% (inactive) | N#Cc1c(NC(=O)c2ccc([N+](=O)[O-])o2)sc2c1CCCC2 |
| 72% (inactive) | Cc1ccc(C(=O)Nc2sc3c(c2C#N)CCCCC3)o1 |
| 10% and 36% | N#Cc1c(NC(=O)c2cnccn2)sc2c1CCCC2 |
| 71% (inactive) | Cn1nccc1C(=O)Nc1sc2c(c1C#N)CCCC2 |
| 111% (inactive) | N#Cc1c(NC(=O)c2ccccc2)sc2c1CCC2 |
| 41% | N#Cc1c(NC(=O)c2ccco2)sc2c1CCC2 |
| 92% (inactive) | CC1CCc2c(sc(NC(=O)c3cccs3)c2C#N)C1 (stereo not drawn) |
| 70% (inactive) | N#Cc1c(NC(=O)c2cnccn2)sc2c1CCCCCC2 |
| 89% (inactive) | CC1CCc2c(sc(NC(=O)c3ccc([N+](=O)[O-])o3)c2C#N)C1 (stereo not drawn) |
| 73% (inactive) | N#Cc1c(NC(=O)c2ccc(-c3ccccc3[N+](=O)[O-])o2)sc2c1CCCC2 |
| 93% (inactive) | COC(=O)c1c(NC(=O)c2cnccn2)sc2c1CCCC2 |
| 42% | N#Cc1c(NC(=O)c2cc(-c3ccccc3)on2)sc2c1CCCC2 |
| 98% (inactive) | Cc1ccc(C(=O)Nc2sc3c(c2C#N)CCC3)o1 |

From PubChem BioAssay AID602422 (The Scripps Research Institute Molecular Screening Center, 2012)
